From PubChem
The list is not random: actives were taken first. Their share in the collection is about 1.9%.
CHRM4 PAM: human M4 muscarinic receptor positive allosteric modulators, primary screen, CHO-K1 cells, Fluo-8 calcium fluorescence | activation, % at 3 µM | AID 624126, 2012 | actives 0.4% (n = 360,000) | CHO-K1 hM4/Gqi5, ACh EC20; 0% = ACh EC20, 100% = maximal ACh;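 active means activation above its plate's cutoff, the mean activation of sample wells plus 3 SD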
CHRM4 antagonist: human M4 muscarinic receptor antagonists, primary screen, CHO cells, Fluo-8 calcium fluorescence; Muscarinic acetylcholine receptor M4 (Homo sapiens), P08173; CHO-hM4 cells, ACh EC80; inhibition, % at 3 µM; actives 0.73% (n = 360,000); AID 624125, 2012;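 active means inhibition above its plate's cutoff, the mean inhibition of sample wells plus 3 SD, cut at about 27% in these data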;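 further: 0% = acetylcholine EC80 with DMSO and 100% = DMSO without agonist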
CHRM5 agonist: human M5 muscarinic receptor agonists, primary screen, CHO-K1 cells, Fluo-8 calcium fluorescence; Muscarinic acetylcholine receptor M5 (Homo sapiens), P08912; CHO-K1 hM5 cells; 0% DMSO wells, 100% maximal acetylcholine response; activation, % at 3 µM; actives 0.19% (n = 360,000);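 active means activation above the run's mean over test compounds plus 3 SD, cut at about 23% in these data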;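 further: signal is peak over basal fluorescence ratio across the kinetic read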
Target sequence (P08912 whole entry, looked up): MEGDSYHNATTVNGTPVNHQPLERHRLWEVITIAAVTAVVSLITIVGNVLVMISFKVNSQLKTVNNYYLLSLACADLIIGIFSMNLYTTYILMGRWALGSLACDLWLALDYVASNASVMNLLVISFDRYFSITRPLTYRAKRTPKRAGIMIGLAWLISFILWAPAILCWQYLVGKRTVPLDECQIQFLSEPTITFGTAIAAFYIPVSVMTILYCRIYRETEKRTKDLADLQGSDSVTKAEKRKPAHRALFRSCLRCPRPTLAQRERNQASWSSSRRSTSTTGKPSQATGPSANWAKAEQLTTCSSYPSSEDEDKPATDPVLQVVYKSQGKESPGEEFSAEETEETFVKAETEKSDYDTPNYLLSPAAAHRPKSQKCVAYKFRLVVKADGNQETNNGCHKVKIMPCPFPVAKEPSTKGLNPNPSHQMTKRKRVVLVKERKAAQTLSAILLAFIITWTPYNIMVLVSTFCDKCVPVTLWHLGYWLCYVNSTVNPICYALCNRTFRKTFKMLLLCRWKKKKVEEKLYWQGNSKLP
CHRM4 agonist: human M4 muscarinic receptor agonists, primary screen, CHO-K1 cells, Fluo-8 calcium fluorescence; activation, % at 3 µM; CHO-K1 hM4/Gqi5; vehicle 0%, full acetylcholine response 100%; AID 624127, 2012; actives 0.14% (n = 360,000);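 active means activation above the run mean over all test wells plus 3 SD, cut at about 32% in these data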;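 further: peak over basal fluorescence ratio per well then scaled between controls; 0% = DMSO wells and 100% = acetylcholine at EC100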
M5 PAM: human M5 muscarinic receptor positive allosteric modulators, primary screen, CHO-K1 cells, Fluo-8 calcium fluorescence. Muscarinic acetylcholine receptor M5 (Homo sapiens), P08912. CHO-K1 hM5, ACh EC20 PAM; 0% = ACh EC20, 100% = ACh EC100. activation, % at 3 µM. actives 0.3% (n = 360,000). AID 624038, 2012;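 active means activation above the run cutoff, the mean activation of all test compounds plus 3 SD, cut at about 18% in these data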
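Measured by: Fluo-8 calcium fluorescence; material: human M5 receptor in CHO-K1 cells; schedule: Post-acetylcholine fluorescence recording 140 s; benchmarks: low control EC20 acetylcholine (0%), high control EC100 acetylcholine (100%); read-out: Max/basal fluorescence ratio as % of EC20–EC100 ACh window; compound: single dose, 3 µM nominal final test concentration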
M5 antag: human M5 muscarinic receptor antagonists, primary screen, CHO cells, Fluo-8 calcium fluorescence; Muscarinic acetylcholine receptor M5 (Homo sapiens), P08912; CHO-hM5 cells, ACh EC80; inhibition, % at 3 µM; actives 0.59% (n = 360,000); AID 624040, 2012;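 active means inhibition above a per-plate cutoff, the mean of that plate's test compounds plus 3 SD, cut at about 27% in these data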;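 further: 0% = acetylcholine EC80 with DMSO and 100% = DMSO without agonist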
Starred values were filed as active, the others as inactive.

SMILES	CHRM4 PAM	CHRM4 antagonist	CHRM5 agonist	CHRM4 agonist	M5 PAM	M5 antag
CCOC(=O)c1cc2c(nc1N)CC(C)(CC)OC2 (stereo not drawn)	17*	0	2	1	-4	2
C#Cc1cccc(Nc2nc(NCc3ccccc3)nc3ccsc23)c1	-11	27*	3	11	-18	23
O=C(Nc1cccc(S(=O)(=O)Nc2ccc(Cl)cc2)c1)c1ccc(Cl)nc1	-15	30*	5	16	-20	35*
Cc1ccc(-c2nc3c(Cl)cc(C(F)(F)F)cn3c2Cc2ccccc2C(F)(F)F)cc1	18	-9	-1	1	-1	-3
O=C(Nc1ccc(Cl)cc1)C(Cl)C(=O)c1ccccc1 (stereo not drawn)	-20	26*	-3	7	6	8
COc1ccc(NC(=O)CN(C)C(C)C(=O)NC(=O)NC2CCCCC2)cc1 (stereo not drawn)	-3	11	-2	1	5	-1
Nc1ncnc(Nc2ccc(F)c(Cl)c2)n1	12*	0	0	1	12	-2
CN1CCN(S(=O)(=O)c2ccccc2)C(c2ccccc2)C1 (stereo not drawn)	2	5	-1	0	5	9
CN1C(=O)/C(=C/c2ccccc2Cl)Sc2ccc(C(=O)N3CCCC3)cc21	-2	-3	21	2	9	-3
Cc1nc2c(o1)CCc1ccccc1C2N1CCN(C)CC1 (stereo not drawn)	-9	98*	-10	1	-43	98*
CC(=O)Nc1ccc(NC(=O)CNC(=O)c2sc3ccccc3c2Cl)cc1	6	-8	3	0	1	3
CCOC(=O)c1cn(Cc2ccccc2)c(C(=O)OC(C)(C)C)c1O	-15	15	12	81*	-21	15
Cc1cccc(N2CCN(C(=O)c3ccc(NS(=O)(=O)c4c(C)noc4C)cc3)CC2)c1C	-2	-6	-6	7	-10	7
CCN(CC)S(=O)(=O)c1ccc(C)c(NC(=O)CNCCN(C(C)C)C(C)C)c1	-4	-17	-12	0	6	-12
COc1cccc(-c2nc(CS(=O)(=O)CC(=O)Nc3cc(F)ccc3F)c(C)o2)c1	2	-4	-3	3	0	-4
O=C(CCC(=O)N1CCN(Cc2ccc(F)cc2)CC1)Nc1nnc(C2CCCCC2)s1	-3	2	-4	1	-11	18
c1ccc(-c2csc3ncnc(NCC4COc5ccccc5O4)c23)cc1 (stereo not drawn)	-10	38*	-4	5	-16	38*
Cc1csc(NC(=O)C2CCN(S(=O)(=O)c3ccc4c(c3)oc(=O)n4C)CC2)n1	1	-15	2	7	-4	0
CC(Cc1ccccn1)NC(=O)c1ccc(OC2CCN(Cc3ccccn3)CC2)cc1 (stereo not drawn)	18*	12	-5	2	4	-5
N#C/C(=C\c1ccc(O)cc1)c1nc2ccccc2o1	-11	14	10	9	-9	10
CN(C)CCCNCCCNC(=O)/C(=N\O)c1ccccc1	33*	-17	-5	1	6	1
NS(=O)(=O)c1ccc(CCNC(=O)c2cc(-c3cccs3)nc3ccccc23)cc1	-15	16	0	17	-13	9
CC(C)Cn1c(C23CC4CC(CC(C4)C2)C3)n[nH]c1=S	-14	27*	-23	-2	-30	19
CC(C)(CC(=O)O)CC(=O)N1CCCN(c2nccc(C(F)(F)F)n2)CC1	1	-12	-7	0	-2	-3
CC(=O)OC[C@]1(OC(C)=O)C[C@@]23CC[C@H]4[C@@](C)(CCC[C@@]4(C)C(=O)O)[C@@H]2CC[C@@H]1C3	2	-1	-1	1	-2	7
SMILES	CHRM4 PAM	CHRM4 antagonist	CHRM5 agonist	CHRM4 agonist	M5 PAM	M5 antag
Nc1cccc(N2C(=O)c3cccc4c(N)ccc(c34)C2=O)c1	-12	4	21	39*	-11	8
O=[N+]([O-])c1ccc(C2=NN(c3ccccc3)C(c3ccco3)C2)cc1 (stereo not drawn)	-34	37*	214*	41*	-31	77*
Cc1ccccc1C(=O)N1CC(=O)Nc2ccc(F)cc2C1c1ccccc1 (stereo not drawn)	-10	1	-4	4	-4	1
CCN(CC(=O)Nc1ccc(NC(C)=O)cc1)C(=O)CN1C(=O)NC(C)(c2ccc3ccccc3c2)C1=O (stereo not drawn)	27*	-8	4	1	5	-3
CC1CCC(NC(=O)CSc2nncs2)CC1 (stereo not drawn)	6	1	-2	0	0	6
CCOc1ccc(Br)cc1/C(C)=N\NC1=NCCN1	-12	21	8	6	-15	32*
CCCCc1nnc(NC(=O)c2oc3ccc(OC)cc3c2C)s1	15	-15	-3	0	19*	-16
Cc1n[nH]c(C)c1CCNC(=O)C1CCC(=O)N(CCc2cccc(F)c2)C1 (stereo not drawn)	10	-8	3	0	24*	-6
CC(NC(=O)CCNC(=O)c1ccco1)c1ccccc1 (stereo not drawn)	8	-24	-2	1	3	-2
CC1=C(C)C(=O)C(N2CCOCC2)=CC1=O	9	2	7	2	21*	12
Nc1ccccc1SCC(=O)Nc1cccc2ccccc12	3	-3	-7	1	0	0
COC(=O)C1=NN(c2ccccc2)C2(S1)SC(C(C)=O)=C(C)N2c1ccccc1 (stereo not drawn)	14	-2	-9	-1	13	-2
CCOC(=O)c1ccc(NC(=O)c2cccc(S(=O)(=O)N3CCOCC3)c2)cc1	-17	38*	5	20	-24	15
CC(NC(=O)C1CCC(CNS(=O)(=O)c2ccccc2)CC1)c1ccccc1 (stereo not drawn)	-4	0	1	3	-6	8
COc1cc2c(cc1NC(=O)CN1C(=O)NC3(CCc4ccccc43)C1=O)oc1ccccc12 (stereo not drawn)	3	38*	-1	12	-6	7
CCOc1ccc(NC(C(=O)Nc2cccc(C(C)=O)c2)c2ccccc2)cc1 (stereo not drawn)	-6	-1	-4	3	-3	4
CC(=O)c1cccc(NC(=O)C(C)OC(=O)c2cccc(S(=O)(=O)N3CCN(C)CC3)c2)c1 (stereo not drawn)	2	-1	44*	2	-11	0
